From PubChem BioAssay
In the library only some 12% were active in any assay of this set; here they are far more common.
ABCB1 inh – blocks JC-1 efflux by human ABCB1 transporter. CCRF-Adr cells, flow cytometry. inhibition, % at 6.6 µM. actives 0.067% (n = 190,000). AID 1326; in the data active means inhibition above about 40%;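 further: 0% = vehicle and 100% = reference inhibitor; higher value means more JC-1 retained so stronger ABCB1 efflux block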
WT yeast gro inh – growth inhibition of WT yeast, mitochondrial fusion screen; mitochondrial fusion phenotypic screen, WT strain; inhibition, % at 10 µM; actives 2.1% (n = 190,000); in the data active means inhibition above about 58%; tested in S. cerevisiae
ABCG2 block – blocks JC-1 efflux by human ABCG2 transporter | actives 0.1% (n = 190,000) | IgMXP3 cells, flow cytometry | inhibition, % at 6.6 µM | AID 1325 | Q9UNQ0;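 active means inhibition above 80%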;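 further: 0% = DMSO and 100% = nicardipine control wells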
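Incubation: cells with compound and JC-1, 10 min at 25 °C, rotating, no wash / Test system: IgMXP3 (ABCG2) plus far-red-tagged CCRF-Adr (ABCB1) cells / Compound dosing: one concentration, 6.6 µM final / Also added: JC-1 fluorescent substrate / Evaluation: efflux inhibition in percent versus controls / Detection: flow cytometry, 530 nm JC-1 signal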
Lmaj promast – reduces viability of Leishmania major promastigotes. inhibition, % at 10 µM. AID 1063. actives 9% (n = 200,000). resazurin fluorescence viability; in the data active means inhibition above about 50%;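 further: promastigotes grown with compound for 44 hours at 28 °C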
RAM network inh – blocks the yeast RAM network; inhibition, % at 50 µM; S. cerevisiae dse1pr::URA3 reporter, 5-FOA growth OD615, 2 d; analog-sensitive cbk1-as2 kinase mutant strain; actives 1.8% (n = 190,000);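 active means inhibition above a set limit, 3 SD over mean compound inhibition, cut at about 8.4% in these data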;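 further: 0% = DMSO-only wells with no growth and 100% = 10 µM 1-NA-PP1 full growth; inhibition rescues growth on 5-FOA so higher OD means more RAM inhibition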
The depositor's hits bear a star.

For CCOC(=O)C1CCN(C(=O)C2CCN(S(=O)(=O)c3cc(Cl)ccc3Cl)CC2)CC1 the results were ABCB1 inh 0, WT yeast gro inh 3, ABCG2 block 2, Lmaj promast 7 and RAM network inh -2.
`Cc1nnsc1SCCNC(=O)Nc1ccc(Cl)cc1` gave ABCB1 inh 0, WT yeast gro inh 2, ABCG2 block 23, Lmaj promast -9 and RAM network inh 0.
`CS(=O)(=O)N1CCN(c2ccccc2NC(=O)CSc2ccc(Cl)cc2)CC1` gave ABCB1 inh 4, WT yeast gro inh 27, ABCG2 block 15, Lmaj promast 31 and RAM network inh 2.
For CCOC(=O)Cc1csc(NC(=O)NC2(C(F)(F)F)Oc3ccc(Cl)cc3O2)n1 (centres undefined) the results were ABCB1 inh 0, WT yeast gro inh 23, ABCG2 block 0, Lmaj promast 53* and RAM network inh 3.
`Cc1ccc(NC(=O)c2cccs2)cc1NC(=O)c1ccco1` gave ABCB1 inh 0, WT yeast gro inh 0, ABCG2 block 4, Lmaj promast 2 and RAM network inh 3.
For O=C1CSc2ccc(C(=O)Nc3cccc(S(=O)(=O)Nc4ccc(Br)cc4)c3)cc2N1 the results were ABCB1 inh -1, WT yeast gro inh -2, ABCG2 block -6, Lmaj promast 3 and RAM network inh 7.
For O=C(c1ccoc1)N1CCC(CO)(CCc2ccccc2)CC1 the results were ABCB1 inh -1, WT yeast gro inh 2, ABCG2 block 1, Lmaj promast -4 and RAM network inh 1.
Screening COc1ccc(NC(=O)Cn2c(NCC(C)O)nc3ccccc32)cc1Cl (centres undefined) returned ABCB1 inh 0, WT yeast gro inh -7, ABCG2 block 0, Lmaj promast -4 and RAM network inh 0.
Screening O=C(c1ccc(F)cc1)C(CN1CCOCC1)c1ccccc1 (centres undefined) returned ABCB1 inh 1, WT yeast gro inh 81*, ABCG2 block 4, Lmaj promast 101* and RAM network inh 0.
For Cc1ccc(N2C(=O)C3N=NN(CC(=O)N4N=C(c5ccccc5)CC4c4ccccc4)C3C2=O)cc1 (centres undefined) the results were ABCB1 inh 2, WT yeast gro inh 11, ABCG2 block 3, Lmaj promast 1 and RAM network inh 6.
`O=C(COc1ccc(F)cc1)NN1C(=O)CSC1=S` gave ABCB1 inh 0, WT yeast gro inh 0, ABCG2 block 1, Lmaj promast -8 and RAM network inh 1.
CCOc1ccc(Br)cc1S(=O)(=O)Nc1ccc(Cl)c(S(=O)(=O)N(CC)c2ccccc2)c1 was read as ABCB1 inh 0, WT yeast gro inh 5, ABCG2 block 0, Lmaj promast 2 and RAM network inh 4.
Screening COc1cccc2sc(Nc3nnc(-c4cccs4)o3)nc12 returned ABCB1 inh -1, WT yeast gro inh 33, ABCG2 block -7, Lmaj promast 96* and RAM network inh 1.
Screening CC1(C)Cc2c(c(N3CCOCC3)nc3sc(C#N)c(N)c23)CS1 returned ABCB1 inh 1, WT yeast gro inh 9, ABCG2 block 5, Lmaj promast -1 and RAM network inh 5.
For Cc1cc(C(=O)CSc2n[nH]c(-c3ccccc3F)n2)c(C)n1Cc1cccs1 the results were ABCB1 inh 0, WT yeast gro inh -12, ABCG2 block 26, Lmaj promast 83* and RAM network inh 4.
Screening CC(C)N1CCc2c(sc(NC(=O)c3cc(-c4cccs4)nc4ccccc34)c2C(N)=O)C1 returned ABCB1 inh 2, WT yeast gro inh 49, ABCG2 block 5, Lmaj promast 92* and RAM network inh 6.
For Cc1nn(-c2ccc(F)cc2)c(Cl)c1/C=C1\C(=O)Nc2ccccc21 the results were ABCB1 inh 1, WT yeast gro inh 50, ABCG2 block 7, Lmaj promast 7 and RAM network inh 8.6*.
COc1ccc(-n2c3c(cc(C(=O)NNc4ccccc4)c2=O)C(=O)CC(C)(C)C3)cc1 was read as ABCB1 inh 0, WT yeast gro inh 30, ABCG2 block 0, Lmaj promast 60* and RAM network inh 0.
Cc1ccc(O)c(C(=O)c2cc(C(=O)NCCc3ccccc3)c(=O)n(CCc3ccccc3)c2)c1 was read as ABCB1 inh 3, WT yeast gro inh -14, ABCG2 block 42, Lmaj promast 99* and RAM network inh 8.9*.
CCN(CC)c1nc(-c2ccccc2)nc2c1sc(=S)n2CC was read as ABCB1 inh 0, WT yeast gro inh 5, ABCG2 block 4, Lmaj promast 8 and RAM network inh 9.8*.
For Cc1ccc(S(=O)(=O)/N=C2\C(=O)c3ccccc3C([O-])=C2n2cc[n+](CCC(C)C)c2)cc1 the results were ABCB1 inh 1, WT yeast gro inh 16, ABCG2 block 5, Lmaj promast 88* and RAM network inh 0.
Screening Cc1ccccc1NC(=S)N(CCN(C)C)C(C)c1ccco1 (centres undefined) returned ABCB1 inh 0, WT yeast gro inh 17, ABCG2 block -2, Lmaj promast 24 and RAM network inh 2.
Screening CC(=O)Nc1cc2c(cc1C(=O)C(C)C)OCCO2 returned ABCB1 inh -4, WT yeast gro inh -4, ABCG2 block -3, Lmaj promast -1 and RAM network inh -1.
`COc1cccc(-c2nc(-c3ccccc3)nc(N3CCN(C)CC3)c2C#N)c1` gave ABCB1 inh 5, WT yeast gro inh 81*, ABCG2 block 27, Lmaj promast 51* and RAM network inh 1.
Screening COc1ccc(-n2cc(C#N)c(=O)[nH]c2=O)cc1 returned ABCB1 inh 1, WT yeast gro inh 5, ABCG2 block 5, Lmaj promast 0 and RAM network inh 2.
For O=c1c2cc3c(cc2[nH]c(=S)n1Cc1ccco1)OCO3 the results were ABCB1 inh 0, WT yeast gro inh 11, ABCG2 block 21, Lmaj promast -2 and RAM network inh 2.
`COc1cc(NC(=O)c2cccc(Cl)c2)ccc1NC(=O)c1cccs1` gave ABCB1 inh 1, WT yeast gro inh 10, ABCG2 block 1, Lmaj promast 4 and RAM network inh 9.3*.
For Cc1ccc(S(=O)(=O)n2cc(-c3ccccc3)c(N)n2)cc1 the results were ABCB1 inh 1, WT yeast gro inh 7, ABCG2 block 2, Lmaj promast 9 and RAM network inh 4.
`Cc1ccc(S(=O)(=O)Oc2ccc3c(c2)O/C(=C\c2cccnc2)C3=O)cc1` gave ABCB1 inh 1, WT yeast gro inh 6, ABCG2 block 6, Lmaj promast 11 and RAM network inh 5.
`Cc1cccc(NC(=S)NC2CCCC2)n1` gave ABCB1 inh 0, WT yeast gro inh 72*, ABCG2 block 10, Lmaj promast 6 and RAM network inh 1.
